Data taken from ChEMBL document CHEMBL4680238, “Novel octapeptide-DTX prodrugs targeting MMP-7 as effective agents for the treatment of colorectal cancer with lower systemic toxicity” (Eur J Med Chem, 2020).
Residues, ends and D or L forms follow the SMILES beside them. *: point of attachment. X1 = CC(=O)O[C@@]12CO[C@@H]1C[C@H](O)[C@@]1(C)C(=O)[C@H](O)C3=C(C)[C@@H](OC(=O)[C@H](OC(=O)OCc4ccc(N*)cc4)[C@@H](NC(=O)OC(C)(C)C)c4ccccc4)C[C@@](O)([C@@H](OC(=O)c4ccccc4)[C@H]21)C3(C)C

What was measured:
HCT-116 [1] = test: Antitumour activity against human HCT-116 cells xenografted in BALB/c nude mouse assessed as tumour growth inhibition at 23.4 mg/kg, ip administered once for every 7 days for 14 days relative to control; assay type: functional; conditions: HCT-116, ip, 336 h, time 14 day, read-out: TGI
How it was run: (§1)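 Male BALB/c nude mice received s.c. HCT116 cells (2 × 10^6 in 0.2 mL PBS). Once tumours reached 100-200 mm3, mice were randomized into groups of six. Dosing was ip, 0.1 mL/10 g, once every 7 days, in DMSO 0.5%/castor oil 5%/ethanol 5%/saline 89.5%; vehicle controls got solvent. Caliper volume V = L×W²×0.52 read every 2-3 days. Tumours excised and weighed on day 14.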

[2] = Apparent clearance in Sprague-Dawley rat at 5 mg/kg, iv measured up to 72 hrs by LC-MS/MS analysis; assay type: ADME, organism-based; conditions: Sprague-Dawley, in vivo, read-out: CL(app) (converted)
How it was run: (§2)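 Male SD rats (180-200 g), fasted 12 h with free water, n = 3 per group. Single tail-vein dose of 5 mg/kg in 0.5% DMSO/5% castor oil/5% ethanol/89.5% saline. Retro-orbital blood drawn 0.083-72 h with heparin. Plasma protein-precipitated with methanol containing paclitaxel internal standard, then analysed by LC-MS/MS. Parameters from non-compartmental analysis, mean ± SD. For the DTX group, parameters were calculated after converting dose to the molar equivalent of the prodrug.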

[3] = Toxicity in BALB/c nude mouse xenografted with human HCT-116 cells assessed as concentrated nucleus in liver at 11.73 mg/kg, ip administered once for every 7 days for 14 days by H and E staining based assay; assay type: organism-based; conditions: in vivo, 336 h, time 14 day
How it was run: (§3)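 At the end of the 14-day ip xenograft study (HCT116, BALB/c nude), heart and liver were collected from vehicle and molar-equivalent dose groups. Tissues fixed in 10% formalin in PBS and stained with H&E. Liver examined at 400×, heart at 100×.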

[4] = AUC (0 to t) in Sprague-Dawley rat assessed as docetaxel level at 5 mg/kg, iv measured up to 72 hrs by LC-MS/MS analysis; assay type: ADME, organism-based; set-up: route intravenous, dose 5 mg/kg, time <=72; conditions: in vivo; how it was run: as §2
[5] = Half life in Sprague-Dawley rat plasma t 50 ug/ml up to 72 hrs by RP-HPLC analysis; assay type: ADME, cell-free; conditions: dose 50 µg/ml
[6] = AUC (0 to infinity) in Sprague-Dawley rat assessed as docetaxel level at 5 mg/kg, iv measured up to 72 hrs by LC-MS/MS analysis; assay type: ADME, organism-based; set-up: route intravenous, dose 5 mg/kg, time <=72; conditions: in vivo; how it was run: as §2
[7] = Drug uptake in BALB/c nude mouse xenografted with human HCT-116 cells assessed as drug level in tumour at 5 mg/kg, iv measured up to 24 hrs by LC-MS/MS analysis; assay type: ADME, organism-based, Neoplasm; conditions: in vivo
How it was run: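 Male BALB/c nude mice bearing s.c. HCT116 tumours (200-300 mm3), 20 per group. Single tail-vein dose of 5 mg/kg. Five mice per group killed at 0.5, 4, 8 and 24 h and heart-perfused with PBS. Tissues homogenized in saline (4 µL/mg) and precipitated with methanol containing paclitaxel internal standard. Prodrug, released DTX and free DTX measured by LC-MS/MS.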

SW-620 [8] = test: Potency index, ratio of 4FDT IC50 to test compound IC50 for Cytotoxicity against human SW-620 cells; assay type: functional
HCT-116 [9] = test: Antitumour activity against human HCT-116 cells xenografted in ip dosed BALB/c nude mouse assessed as tumour growth inhibition administered once for every 7 days for 14 days; assay type: functional, organism-based; conditions: time 14.0 day; how it was run: as §1
[10] = Half life in Sprague-Dawley rat assessed as docetaxel level at 5 mg/kg, iv measured up to 72 hrs by LC-MS/MS analysis; assay type: ADME, organism-based; conditions: in vivo; how it was run: as §2
[11] = Apparent volume of distribution in Sprague-Dawley rat assessed as docetaxel level at 5 mg/kg, iv measured up to 72 hrs by LC-MS/MS analysis; assay type: ADME, organism-based; conditions: in vivo; how it was run: as §2
[12] = Toxicity in BALB/c nude mouse xenografted with human HCT-116 cells assessed as inflammatory cell invasion in heart at 11.73 mg/kg, ip administered once for every 7 days for 14 days by H and E staining based assay; assay type: organism-based; conditions: in vivo, 336 h, time 14 day; how it was run: as §3
[13] = Apparent volume of distribution in Sprague-Dawley rat at 5 mg/kg, iv measured up to 72 hrs by LC-MS/MS analysis; assay type: ADME, organism-based; conditions: in vivo, read-out: Vz; how it was run: as §2
[14] = Toxicity in ip dosed Kunming mouse measured for 14 days; assay type: organism-based; conditions: in vivo, time 14 day
How it was run: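 Healthy Kunming mice of both sexes, 20 ± 2 g, randomised into 5 groups of 10 matched for weight and size. Compound given once intraperitoneally at 400, 300, 250 or 150 mg/kg in formulation solvent (0.5% DMSO, 5% castor oil, 5% ethanol, 89.5% saline), 0.1 mL per 10 g; vehicle controls received solvent. Deaths recorded daily for 14 days; LD50 by Bliss method.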

SW-620 [15] = test: Cytotoxicity against human SW-620 cells assessed as reduction in cell viability after 72 hrs by MTT assay; assay type: functional, cell-based; conditions: SW-620, 72 h
How it was run: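 Cells seeded at 5000/well and precultured 1 day. HCT116 grown in McCoy's 5A + 10% FBS; SW620 and HEK293 in DMEM + 10% FBS; CCD18Co in DMEM + 15% FBS. Compounds from 0.1 M DMSO stocks were tested at 10^-10 to 10^-4 mol/L in sixplicate: HCT116 and HEK293 for 48 h, SW620 and CCD18Co for 72 h, at 37 °C, 5% CO2. MTT (5 mg/mL) added for 4 h, then A570 read; IC50 estimated.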

[16] = AUC (0 to infinity) in Sprague-Dawley rat at 5 mg/kg, iv measured up to 72 hrs by LC-MS/MS analysis; assay type: ADME, organism-based; set-up: route intravenous, dose 5 mg/kg, time <=72; conditions: Sprague-Dawley, in vivo; how it was run: as §2

Structure (SMILES): CC[C@H](C)[C@H](NC(=O)CNC(=O)[C@H](CCC(N)=O)NC(=O)[C@@H]1CCCN1C(=O)CNC(C)=O)C(=O)N[C@@H](C)C(=O)N[C@@H](CCSC)C(=O)N[C@@H](CCC(N)=O)C(=O)N[C@@H](CC(C)C)C(=O)Nc1ccc(COC(=O)O[C@@H](C(=O)O[C@H]2C[C@@]3(O)[C@@H](OC(=O)c4ccccc4)[C@@H]4[C@]5(OC(C)=O)CO[C@@H]5C[C@H](O)[C@@]4(C)C(=O)[C@H](O)C(=C2C)C3(C)C)[C@@H](NC(=O)OC(C)(C)C)c2ccccc2)cc1 (Ac-GPQGIAMQL-X1)
- inhibition in vivo at 23.4 mg/kg (HCT-116 [1]): 56.1%
- clearance [2]: 9.33 mL/min/kg
- Activity [3]: Non-Toxic
- AUCt [4]: 247 ng·h/mL
- half-life at 50 ug/ml [5]: 24.2 h
- AUC [6]: 299 ng·h/mL
- Drug uptake [7]: Active
- Ratio IC50 (SW-620 [8]): 9
- TGI (HCT-116 [9]): Dose-dependent effect
- t1/2 [10]: 7.03 h
- Vz [11]: 206.32 L/kg
- Activity [12]: Non-Toxic
- Vd [13]: 10.4 L/kg
- LD50 at 336 h [14]: 245 mg/kg
- IC50 (SW-620 [15]): 30 nM
- AUC(0-inf) [16]: 9240 ng·h/mL
